Consider ten compounds from ChEMBL document CHEMBL1146609, “Synthesis of water-soluble prodrugs of BMS-191011: a maxi-K channel opener targeted for post-stroke neuroprotection” (Bioorg Med Chem Lett, 2003).

In brackets after ≈: the same amount, converted by molar mass. Several values for one entry are separate records, joined by “and”; a condition that tells them apart may be missing. Equal entries are not always repeated.

Data set [1] is described as follows: Area under curve was determined. In kind it is ADME, organism-based. The note with it: rat, in vivo. Put shortly:
(§1)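 Male SD rats (N=3) given prodrug by IV infusion at 1.7 mg/kg (equivalent to 1 mg/kg parent), vehicle PEG-400/water 1:1. Blood samples were mixed at once with an equal volume of water, quenched with four volumes of acetonitrile and stored at -20 °C. Prodrug and parent were measured by two separate LC/MS/MS assays. Mean ±SD.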

The test system of data set [2] is Rattus norvegicus. Nature of the data set: Percent reduction of neocortical infract volume in 28 rats after IV administration (2h post MCA) at a dose of […]. In kind it is functional. Put shortly:
(§2)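 Rat MCA occlusion model. Neocortical infarct volume was compared with vehicle controls (2% DMSO/98% propylene glycol) in the same study. Statistics by ANOVA with Dunnett's t-test, p<0.05; 28–29 animals per group.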

Data set [3] relates to Rattus norvegicus. Put plainly: Percent reduction of neocortical infract volume in 29 rats after IV administration (2h post MCA)at a dose of […]. In kind it is functional. In a few lines: as §2
Data set [4] can be described thus: t1/2 (apparent elimination)of the compound was determined. In kind it is ADME, organism-based. The note with it: rat, in vivo. In a few lines:
as §1

Data set [5] is described as follows: Solubility in deionized water. Particulars: read-out: S. In kind it is physicochemical. Put shortly:
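Solubility of the prodrug (mg/mL) in deionized water.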

Data set [6] has as its system Rattus norvegicus. Put plainly: Percent reduction of neocortical infract volume in 28 rats after IV administration (2h post MCA)at a dose of […]. In kind it is functional. Put shortly: as §2
The species entered for data set [7] is Rattus norvegicus. Put plainly: Percentage converted to BMS-191011 after 30 min incubation in rat plasma at 37 degree C. It is filed as ADME, organism-based. Particulars: 0.5 h. Put shortly: (§3)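 Prodrug was incubated in rat plasma for 30 min at 37 °C. The percentage converted to the parent BMS-191011 was then determined.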
Data set [8] can be described thus: Plasma clearance was determined. In kind it is ADME, organism-based. Particulars: rat. Put shortly: as §1
Data set [9] is described as follows: […] expressed as percentage of compound remains at 24 hr in PEG400/Water, 1:1. It is filed as ADME, organism-based. The note with it: read-out: Prodrug remains. In a few lines: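 Chemical stability in PEG400/water (1:1) solution, given as the percentage of prodrug remaining after 24 h.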
Data set [10] in a line: Volume distribution was determined. In kind it is ADME, organism-based. Particulars: rat, in vivo; read-out: Vdss. Put shortly:
as §1

Data set [11] in a line: Solubility in water at 7.5 pH. It is filed as physicochemical. The note with it: pH 7.5, read-out: S.
Data set [12] can be described thus: Solubility in water at 2.4 pH. In kind it is physicochemical. The note with it: pH 2.4, read-out: S.
For data set [13], the species on record is Rattus norvegicus. Put plainly: […] expressed as percentage of compound remains at 24 hr in PEG400/Water, 1:1; Not stable. In kind it is ADME, organism-based.
Data set [14] in a line: Solubility in water at 7.2 pH. Particulars: pH 7.2, read-out: S. In kind it is physicochemical. Put shortly:
(§4)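 Aqueous solubility (mg/mL), measured with the pH of the resulting solution recorded.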

Data set [15] is described as follows: Solubility in water at 5.5 pH. In kind it is physicochemical. The note with it: pH 5.5, read-out: S. In a few lines: as §4
Data set [16] is described as follows: Solubility in water at 8.4 pH. It is filed as physicochemical. Particulars: pH 8.4.
Data set [17] is described as follows: Solubility in water at 7.0 pH. It is filed as physicochemical. Particulars: pH 7, read-out: S.
For data set [18], the species on record is Rattus norvegicus. Put plainly: Percentage converted to BMS-191011 after 30 min incubation in rat plasma at 37 degree C; Converted to an unknown compound. It is filed as ADME, organism-based. Particulars: 0.5 h. In a few lines:
as §3

Data set [19] is described as follows: Solubility in water at 4.2 pH. Particulars: pH 4.2, read-out: S. It is filed as physicochemical. In a few lines: as §4

As to `CS(=O)(=O)[O-].C[N+](C)(C)CCCC(=O)OCOc1ccc(Cl)cc1Cn1nc(-c2ccc(C(F)(F)F)cc2)oc1=O`, the area under the curve (AUC) – broadly, the area under the concentration-time curve, a measure of exposure – in data set [1] was found to be 1.26 µg·h/mL. Further, the Reduction is -13% in the data set on Rattus norvegicus [2]; -16% with Rattus norvegicus [3]; -14% and -12% and -17% in the data set on Rattus norvegicus [6]. The half-life (commonly the time in which the quantity being followed falls by half) in data set [4] was 2.7 h. The solubility in data set [5] is > 25 mg/mL. In addition, the Conversion in the data set filed under Rattus norvegicus [7] was > 80%. Further, the clearance – broadly, a measure of how efficiently the substance is removed, as volume per time – in data set [8] was found to be 1.37 L/h/kg. Besides, the remaining at 24 h in [9] is > 97%. In [10], the Vd stood at 2.6 L/kg.
Regarding `O=C(OCOP(=O)(O)O)Oc1ccc(Cl)cc1Cn1nc(-c2ccc(C(F)(F)F)cc2)oc1=O`, the solubility in [11] amounted to 0.004 mg/mL (≈ 0.00762 mM); in [12] it was 0.055 mg/mL (≈ 0.105 mM). In addition, the Prodrug remains result in the data set filed under Rattus norvegicus [13] was “Not stable”.
Consider `CS(=O)(=O)[O-].C[N+](C)(C)CCC(=O)Oc1ccc(Cl)cc1Cn1nc(-c2ccc(C(F)(F)F)cc2)oc1=O`, for which, in data set [5], the solubility was > 4 mg/mL. The Conversion in the data set filed under Rattus norvegicus [7] is on record as 100%. In [9], the remaining at 24 h was > 90%.
In turn, `O=c1oc(-c2ccc(C(F)(F)F)cc2)nn1Cc1cc(Cl)ccc1O` displayed an AUC in data set [1] of 0.0524 µg·h/mL. Moreover, the half-life in data set [4] was 1.2 h.
For the compound `O=c1oc(-c2ccc(C(F)(F)F)cc2)nn1Cc1cc(Cl)ccc1OP(=O)(O)O`, the solubility in [14] stood at 14.6 mg/mL (≈ 32.4 mM); in data set [15] it was 4.9 mg/mL (≈ 10.9 mM). Also, the Conversion in the data set listed under Rattus norvegicus [7] amounted to 0%.
On to `CS(=O)(=O)[O-].C[N+](C)(C)CCCC(=O)Oc1ccc(Cl)cc1Cn1nc(-c2ccc(C(F)(F)F)cc2)oc1=O`, for which the solubility in [5] is > 4 mg/mL. In addition, in the data set filed under Rattus norvegicus [7], the Conversion was 95%. For the same compound, in [9], the remaining at 24 h is > 90%.
In the case of `CS(=O)(=O)[O-].C[N+](C)(C)CC(=O)c1ccc(Cl)cc1Cn1nc(-c2ccc(C(F)(F)F)cc2)oc1=O`, the remaining at 24 h in data set [9] was > 90%.
As to `O=c1oc(-c2ccc(C(F)(F)F)cc2)nn1Cc1cc(Cl)ccc1OCOP(=O)(O)O`, the values for the solubility in data set [16] and in data set [17] were > 16 mg/mL and 6.1 mg/mL (≈ 12.7 mM), respectively. For the same compound, the Prodrug remains entry in the data set listed under Rattus norvegicus [13] is reported as “Not stable”.
`CS(=O)(=O)[O-].C[N+](C)(C)CCOC(=O)Oc1ccc(Cl)cc1Cn1nc(-c2ccc(C(F)(F)F)cc2)oc1=O`: the Conversion in the data set listed under Rattus norvegicus [7] is given as 100%. Also, the remaining at 24 h in [9] is 72%.
Consider `CS(=O)(=O)[O-].C[N+](C)(C)CC(=O)OCOc1ccc(Cl)cc1Cn1nc(-c2ccc(C(F)(F)F)cc2)oc1=O`, for which, in the data set filed under Rattus norvegicus [18], the Conversion entry is “Converted to an unknown compound”. For the same compound, the solubility in [19] came out at 4.5 mg/mL.
